# Bioassay records as filed in PubChem.
# NOD2 RIPK2 PPI = inhibitors of human NOD2-RIPK2 interaction | O43353 | CHO BLA complementation NOD2-RIPK2, CCF4 ratio | inhibition, % at 4.98 µM | actives 0.38% (n = 360,000) | AID 624267; in the data active = inhibition above about 21%;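 note: 0% = vehicle only and 100% = reference blocker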
# Hep lipid drop = hepatic lipid droplet formation modulation. AML12 mouse hepatocytes, oleate lipid droplets, BODIPY imaging. inhibition, % at 6.5 µM. actives 0.4% (n = 240,000). AID 1656;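 active = lipid droplet intensity inhibited by at least 50%, with more than 500 cells counted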
#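 Assay system: AML12 hepatocytes (mouse); Probe or stimulus: oleic acid at 100 µM to induce lipid droplet formation; Dosing: compound at 6.5 µM only; Schedule: compound with oleate, overnight; Detection: fluorescence imaging, 20x objective, two fields per well; Measure: % inhibition of lipid droplet signal.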
# SR-BI uptake up = SR-BI HDL lipid transfer activation | actives 0.096% (n = 320,000) | CHO ldlA[mSR-BI] cells, DiI-HDL uptake fluorescence, 3 h; 100 = double the neutral-control signal | activation, % at 12.5 µM | AID 504775;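 active = mean replicate activation of at least 60% and every replicate at or above 60%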;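 note: 0% = median plate neutral-control signal and 100% = twice that signal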
#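 System: LDL receptor-deficient CHO ldlA cells overexpressing murine SR-BI | Timing: 3 h uptake period with compound, 37 °C | Medium: HEPES-buffered (25 mM, pH 7.4) F12 plus 0.5% BSA | Dosing: Single-point compound dose | Signal: Bottom-read fluorescence, 550/595 nm | Read-out: Retained DiI signal reflecting DiI-HDL uptake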
# SR-BI DiI inh = inhibitors of mouse SR-BI mediated HDL lipid uptake | Q61009 | ldlA[mSR-BI] CHO cells, DiI-HDL uptake fluorescence, 3 h | inhibition, % at 12.5 µM | actives 0.96% (n = 320,000);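 active = mean replicate inhibition of at least 70% and a set share of replicates each scoring 70 or more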;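 note: 0% = median of neutral control wells and 100% = median of positive control wells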
# Target sequence (Q61009 whole entry, looked up): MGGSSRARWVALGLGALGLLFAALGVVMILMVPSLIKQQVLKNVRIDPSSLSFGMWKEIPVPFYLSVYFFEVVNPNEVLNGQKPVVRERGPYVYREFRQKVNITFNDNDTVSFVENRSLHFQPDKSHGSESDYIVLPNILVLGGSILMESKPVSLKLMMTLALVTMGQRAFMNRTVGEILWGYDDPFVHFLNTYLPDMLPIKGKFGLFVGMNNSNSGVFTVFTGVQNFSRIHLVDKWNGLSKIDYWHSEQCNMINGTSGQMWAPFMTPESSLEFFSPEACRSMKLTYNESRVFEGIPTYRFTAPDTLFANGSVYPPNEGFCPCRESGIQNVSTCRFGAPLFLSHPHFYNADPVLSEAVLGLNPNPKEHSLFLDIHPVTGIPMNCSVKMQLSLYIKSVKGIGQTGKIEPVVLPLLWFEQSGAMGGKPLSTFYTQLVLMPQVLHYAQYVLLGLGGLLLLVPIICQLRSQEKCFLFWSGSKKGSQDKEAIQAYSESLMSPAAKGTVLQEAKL
# TLR4-MyD88 BLA = TLR4-MyD88 interaction inhibition in cells | AID 861 | inhibition, % at 8.4 µM | actives 0.18% (n = 200,000) | O00206+Q99836 | HeLa CL3-4 TLR4/MyD88 BLA complementation, FRET ratio; in the data active = inhibition above about 25%;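 note: 0% = vehicle and 100% = reference inhibitor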
# TLR9-MyD88 block = inhibitors of human TLR9-MyD88 binding; CHO BLA complementation TLR9-MyD88, CCF4 FRET ratio; inhibition, % at 4.98 µM; actives 0.21% (n = 340,000); AID 504734;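 active = inhibition above the mean over all tested compounds plus 3 SD, cut at about 21% in these data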;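 note: 0% = DMSO only wells and 100% = clavulanate BLA inhibitor control wells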
# Hep lipid conf = hepatic lipid droplet formation inhibition, confirmed; actives 65% (n = 870); AML12 mouse hepatocytes, BODIPY lipid droplet imaging; droplets induced with 100 µM oleic acid; shares compounds with Hep lipid drop; inhibition, % at 5.2 µM; AID 463183;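 active = inhibition of lipid droplet metric at least 50%, with more than 300 cells in each of four replicates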;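 note: plate controls were DMSO with oleic acid for no effect and 5 µM Triacsin-C for full effect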
# AML12 tox img = AML12 hepatocyte cytotoxicity (counter-screen); shares compounds with Hep lipid drop; AML12 mouse hepatocytes, DAPI nuclear morphology cytotoxicity imaging; active compounds read high; cells fed 100 µM oleate overnight; z-score at 5 µM; actives 3% (n = 870); in the data active = z-score above about 6.3;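 note: compound exposure lasted overnight at 37 °C before fixation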
# AML12 tox conf = confirmation of cytotoxicity in AML12 mouse hepatocytes; shares compounds with Hep lipid drop; AML12 mouse hepatocyte viability, ATP luminescence; cells loaded with 100 µM oleic acid; cytotoxicity, % at 50 µM; 530 tested, under 10 active;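 active = cytotoxicity above 50% in each of four replicates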;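 note: compound exposure lasted overnight at 37 °C before the ATP read; 0% = DMSO-treated cells and 100% = wells with no cells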
# The depositor's hits bear a star; nt = no result given. Most compounds without a hit are left out; they make up all but 1.6% or so of the library.
SMILES,NOD2 RIPK2 PPI,Hep lipid drop,SR-BI uptake up,SR-BI DiI inh,TLR4-MyD88 BLA,TLR9-MyD88 block,Hep lipid conf,AML12 tox img,AML12 tox conf
CCCCCC(/C=N/Nc1ccc(S(=O)(=O)N2CCOCC2)cc1[N+](=O)[O-])=C\c1ccccc1,-12,61*,-54,54,5,-18,35,-0.65,nt
CC(C)[C@H](NC(=O)c1ccccc1)C(=O)OCC(=O)c1ccc2c(c1)NC(=O)CO2,1,-6,-10,10,1,-1,nt,nt,nt
Cn1c(=O)c(=O)n(C)c2cc(N3CCCC3)c(NS(=O)(=O)c3ccc(Cl)cc3)cc21,2,50*,1,-1,nt,6,8,-0.61,nt
COc1cc2c(cc1OC)CN(CC(=O)Nc1ccc(C)c(C)c1)CC2,4,56*,4,-4,nt,-16,-8,-0.2,nt
CN(C)c1ccc(N=Nc2ccccc2Br)cc1,-2,67*,-46,46,nt,11,113*,0.039,81*
COc1cccc(N2C(=O)CC(N3CCN(c4ccc([N+](=O)[O-])cc4)CC3)C2=O)c1 (stereo unspecified),1,nt,-23,23,nt,-3,nt,nt,nt
CCOc1ncccc1C(=O)OC(C)C(=O)Nc1ccc(CC)cc1 (stereo unspecified),-10,53*,-2,2,-9,-1,97*,-0.59,16
CCN(C(=O)COC(=O)c1oc2ccc(OC)cc2c1C)C1CCS(=O)(=O)C1 (stereo unspecified),-9,nt,-60,60,nt,-9,nt,nt,nt
O=C1CSC(c2cn(-c3ccccc3)nc2-c2ccccc2)N1Cc1ccco1 (stereo unspecified),4,61*,2,-2,-9,3,87*,-1.1,-21
O=C(NCCc1ccccc1)c1oc2ccccc2c1COc1ccccc1,2,64*,-26,26,-10,6,87*,-0.082,-9
COc1cccc(/C=N/NC(=S)NC2CC3CC2C2C=CCC32)c1O (stereo unspecified),-5,5,-51,51,nt,4,nt,nt,nt
COc1ccc(OCCN2C(=O)c3ccccc3C2=O)cc1,3,-4,20,-20,1,1,nt,nt,nt
CCCCn1c(=O)[nH]c(=O)c2c1nc(-c1ccc(-c3ccccc3)cc1)n2C,6,64*,3,-3,nt,2,70*,-0.69,-5
CCOc1ccc(CCNC(=O)CS(=O)Cc2nc(-c3ccccc3C)oc2C)cc1OCC (stereo unspecified),-8,61*,-46,46,nt,2,89*,-0.19,13
NC1=NC(=O)C(Cc2ccc(Br)cc2)S1 (stereo unspecified),-14,4,22,-22,nt,6,nt,nt,nt
c1ccc(NCc2ccncc2)cc1,-7,55*,10,-10,nt,8,4,0.77,nt
CCc1ccccc1NC(=O)c1cccc(NC(=O)/C=C/c2ccco2)c1,-5,53*,-28,28,-9,-3,51,4.3,nt
O=C(COc1ccc(S(=O)(=O)N2CCOCC2)cc1)N1CCN(c2ccccc2)CC1,-1,11,0,0,nt,2,nt,nt,nt
CNc1n[nH]c(-c2ccccc2)n1,1,nt,nt,nt,nt,-5,nt,nt,nt
C/C(N)=C(/C#N)C(=O)CSc1nnc(Nc2cccc(C)c2)s1,-5,78*,-16,16,-11,-6,99*,-0.7,16
Cc1cc(C)nc(N2CCCC(CCC(=O)NCc3ccc(F)c(F)c3)C2)n1 (stereo unspecified),1,0,-10,10,0,2,nt,nt,nt
O=C(N/N=C/c1cn(-c2ccccc2)nc1-c1cc2ccccc2o1)c1ccccc1Br,-16,102*,-33,33,15,-14,105*,1.1,15
CNC(=O)c1c(NC(=O)CCS(=O)(=O)c2ccc(C)cc2)sc(C)c1C,0,nt,7,-7,nt,4,nt,nt,nt
CCOc1ccccc1NC(=O)CCCNC(=O)c1ccc(Cl)cc1,-2,73*,-10,10,nt,-9,78*,0.086,9
COc1ccc(-c2[nH]c3ccccc3c2SCCNC(=O)c2ccccc2)cc1,7,7,-26,26,0,2,nt,nt,nt
SMILES,NOD2 RIPK2 PPI,Hep lipid drop,SR-BI uptake up,SR-BI DiI inh,TLR4-MyD88 BLA,TLR9-MyD88 block,Hep lipid conf,AML12 tox img,AML12 tox conf
COc1ccc(C(C(=O)NC2CCCC2)N(CCC(C)C)C(=O)CCC(=O)Nc2cc(C)on2)cc1 (stereo unspecified),-6,62*,10,-10,nt,1,81*,-0.13,5
COc1ccc(-n2ccn3c(CCC(=O)N4CCN(c5cccc(C)c5C)CC4)nnc3c2=O)cc1,-16,-6,-26,26,nt,8,nt,nt,nt
Nc1ccn(CC(=O)N[C@H](CO)Cc2c[nH]c3ccccc23)c(=O)n1,-1,nt,2,-2,nt,-1,nt,nt,nt
O=C(NNC(=O)c1ccccc1F)c1ccc(NS(=O)(=O)c2ccc(F)cc2)cc1,-2,nt,1,-1,nt,2,nt,nt,nt
O=S(=O)(c1cccc(-c2nnc3n2CCCCC3)c1)N1CCCC1,4,-2,17,-17,-12,4,nt,nt,nt
CCc1ccccc1NC(=O)Cn1nnc(C(=O)NCc2cccc(OC)c2)c1N,-8,13,4,-4,nt,7,nt,nt,nt
CCn1cc(C(=O)NCCCN(CC(C)C)CC(C)C)c(=O)c2cc(S(=O)(=O)N(C)C3CCCCC3)ccc21,-1,69*,4,-4,nt,-6,24,-0.027,nt
CCCN(CC(=O)Nc1ccccc1OC)C(=O)Cn1c(=O)oc2ccccc21,-5,nt,7,-7,nt,0,nt,nt,nt
COC(=O)c1ccc(NS(=O)(=O)c2ccc3c(c2)n(C)c(=O)n3C)cc1,0,53*,-7,7,nt,-3,16,0.16,nt
O=C(CSCC(=O)N1CCCc2ccccc21)Nc1nc(-c2ccccc2)cs1,-11,69*,19,-19,9,-4,90*,-0.078,24
COc1ccc(C(=O)C2CN(c3ccccc3)CC2c2ccc(Cl)cc2)cc1 (stereo unspecified),-9,nt,-30,30,-8,-4,nt,nt,nt
